The test system of this experiment is L6. As to the kind of experiment: Activation of AMPK in rat L6 cells assessed as phosphorylated protein level at 40 uM after 30 mins by Western blot analysis relative to arctigenin. In kind it is cell-based. The procedure, abridged: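 L6 myoblasts kept in DMEM + 10% FBS at 37 °C, 5% CO2, then differentiated to myotubes in DMEM + 2% horse serum once 90% confluent. Cells exposed to 40 µM compound for 30 min. Lysates (Tris-HCl pH 7.5, NaCl, Na3VO4, Triton X-100, protease inhibitors) immunoblotted for phospho-AMPK and total AMPK by chemiluminescence. Band intensity × area normalized to total AMPK; three independent experiments.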
Consider `COc1ccc(C[C@H]2COC[C@@H]2Cc2ccc(OCCc3ccc(F)cc3)c(OC)c2)cc1OC`, for which the fold change (FC) turned out to be 0.97.

Consider `COc1ccc(CCCOc2ccc(C[C@H]3COC[C@@H]3Cc3ccc(OC)c(OC)c3)cc2OC)cc1OC`, for which the fold change (FC) worked out at 0.97.

With `COc1ccc(CCOc2ccc(C[C@H]3C(=O)OC[C@@H]3Cc3ccc(OC)c(OC)c3)cc2OC)cc1OC`, the fold change (FC) is 0.93.

Consider `COc1ccc(C[C@H]2COC(=O)[C@@H]2Cc2ccc(OC(=O)c3ccc(OC)c(OC)c3)c(OC)c2)cc1OC`, for which the fold change (FC) was 0.3.

As to `COc1ccc(CC(=O)Oc2ccc(C[C@H]3COC[C@@H]3Cc3ccc(OC)c(OC)c3)cc2OC)cc1OC`, the fold change (FC) turned out to be 0.83.

Regarding `COc1ccc(C[C@H]2COC(=O)[C@@H]2Cc2ccc(OC(=O)CC(C)C)c(OC)c2)cc1OC`, the fold change (FC) amounted to 0.48.

Consider `COc1ccc(C[C@H]2COC(=O)[C@@H]2Cc2ccc(OC(=O)c3ccc(F)cc3)c(OC)c2)cc1OC`, for which the fold change (FC) came out at 0.63.

Take `COc1ccc(C[C@H]2COC(=O)[C@@H]2Cc2ccc(OCCc3ccc(Cl)cc3)c(OC)c2)cc1OC`: the fold change (FC) worked out at 0.26.

With `COc1ccc(C[C@H]2COC[C@@H]2Cc2ccc(OC(=O)c3ccc(OC)c(OC)c3)c(OC)c2)cc1OC`, the fold change (FC) stood at 0.82.

In the case of `COc1ccc(C[C@H]2COC(=O)[C@@H]2Cc2ccc(OC(=O)c3ccc(C)cc3)c(OC)c2)cc1OC`, the fold change (FC) was 0.46.

On to `CCCC(=O)Oc1ccc(C[C@H]2COC[C@@H]2Cc2ccc(OC)c(OC)c2)cc1OC`, for which the fold change (FC) stood at 0.25.

For the compound `CCC(=O)Oc1ccc(C[C@H]2C(=O)OC[C@@H]2Cc2ccc(OC)c(OC)c2)cc1OC`, the fold change (FC) is 0.92.

In the case of `COc1ccc(C[C@H]2COC[C@@H]2Cc2ccc(OC(=O)c3cccnc3)c(OC)c2)cc1OC`, the fold change (FC) is 0.71.

As for `COc1ccc(C[C@H]2COC(=O)[C@@H]2Cc2ccc(OC(=O)c3ccco3)c(OC)c2)cc1OC`, the fold change (FC) was determined as 0.69.

In the case of `COc1cccc(C(=O)Oc2ccc(C[C@H]3COC[C@@H]3Cc3ccc(OC)c(OC)c3)cc2OC)c1`, the fold change (FC) is 0.82.

In the case of `COc1ccc(C[C@H]2COC[C@@H]2Cc2ccc(OC(=O)c3ccc(F)cc3)c(OC)c2)cc1OC`, the fold change (FC) was 0.37.

Take `COc1ccc(CCOc2ccc(C[C@H]3C(=O)OC[C@@H]3Cc3ccc(OC)c(OC)c3)cc2OC)cc1`: the fold change (FC) came out at 0.32.

For `COc1ccc(C[C@H]2COC[C@@H]2Cc2ccc(OC(C)=O)c(OC)c2)cc1OC`, the fold change (FC) was found to be 0.26.

In the case of `CCc1cncc(CCOc2ccc(C[C@H]3COC[C@@H]3Cc3ccc(OC)c(OC)c3)cc2OC)c1`, the fold change (FC) was 0.64.

Consider `COc1ccc(C[C@H]2COC(=O)[C@@H]2Cc2ccc(OCCc3ccccc3)c(OC)c2)cc1OC`, for which the fold change (FC) came out at 0.2.

As for `COc1ccc(CCOc2ccc(C[C@H]3COC[C@@H]3Cc3ccc(OC)c(OC)c3)cc2OC)cc1OC`, the fold change (FC) amounted to 1.45.

As to `COc1ccc(C[C@H]2COC(=O)[C@@H]2Cc2ccc(OC(C)C)c(OC)c2)cc1OC`, the fold change (FC) came out at 0.2.

For the compound `COc1ccc(C[C@H]2COC(=O)[C@@H]2Cc2ccc(OCCc3ccc4c(c3)OCO4)c(OC)c2)cc1OC`, the fold change (FC) is 0.28.

For `COc1ccc(C[C@H]2COC(=O)[C@@H]2Cc2ccc(OCCc3cc(OC)c(OC)c(OC)c3)c(OC)c2)cc1OC`, the fold change (FC) was 0.57.

Consider `COc1ccc(C[C@H]2COC[C@@H]2Cc2ccc(OCC(=O)c3ccc(OC)c(OC)c3)c(OC)c2)cc1OC`, for which the fold change (FC) came to 0.66.

Consider `COc1ccc(C[C@H]2COC[C@@H]2Cc2ccc(OC(=O)CC(C)C)c(OC)c2)cc1OC`, for which the fold change (FC) was found to be 0.25.

Turning to `COc1ccc(C[C@H]2COC[C@@H]2Cc2ccc(OCCc3ccc(F)c(F)c3)c(OC)c2)cc1OC`, the fold change (FC) worked out at 0.91.

Regarding `COc1ccccc1CCOc1ccc(C[C@H]2C(=O)OC[C@@H]2Cc2ccc(OC)c(OC)c2)cc1OC`, the fold change (FC) came to 0.32.

On to `COc1ccc(COc2ccc(C[C@H]3C(=O)OC[C@@H]3Cc3ccc(OC)c(OC)c3)cc2OC)cc1OC`, for which the fold change (FC) came to 0.36.

As for `COc1ccc(C[C@H]2COC(=O)[C@@H]2Cc2ccc(OCCc3ccccc3Cl)c(OC)c2)cc1OC`, the fold change (FC) was 0.24.

On to `COc1cccc(CCOc2ccc(C[C@H]3C(=O)OC[C@@H]3Cc3ccc(OC)c(OC)c3)cc2OC)c1`, for which the fold change (FC) turned out to be 0.69.

`COc1ccc(C[C@H]2COC(=O)[C@@H]2Cc2ccc(OCCc3ccccc3F)c(OC)c2)cc1OC`: the fold change (FC) is 0.34.

As for `COc1cc(CCOc2ccc(C[C@H]3COC[C@@H]3Cc3ccc(OC)c(OC)c3)cc2OC)cc(OC)c1`, the fold change (FC) is 0.68.

On to `C/C=C/C(=O)Oc1ccc(C[C@H]2C(=O)OC[C@@H]2Cc2ccc(OC)c(OC)c2)cc1OC`, for which the fold change (FC) was 0.86.

Consider `COc1cccc(CCOc2ccc(C[C@H]3COC[C@@H]3Cc3ccc(OC)c(OC)c3)cc2OC)c1`, for which the fold change (FC) was found to be 1.33.

Consider `COc1ccc(C[C@H]2COC[C@@H]2Cc2ccc(OCCc3cccnc3)c(OC)c2)cc1OC`, for which the fold change (FC) turned out to be 0.81.

`CCCC(=O)Oc1ccc(C[C@H]2C(=O)OC[C@@H]2Cc2ccc(OC)c(OC)c2)cc1OC`: the fold change (FC) was determined as 0.94.

With `CCCCC(=O)Oc1ccc(C[C@H]2C(=O)OC[C@@H]2Cc2ccc(OC)c(OC)c2)cc1OC`, the fold change (FC) is 1.16.

For `COc1ccc(C(=O)Oc2ccc(C[C@H]3C(=O)OC[C@@H]3Cc3ccc(OC)c(OC)c3)cc2OC)cc1`, the fold change (FC) was 0.46.

`COc1ccc(C[C@H]2COC(=O)[C@@H]2Cc2ccc(OC(=O)c3ccccc3)c(OC)c2)cc1OC`: the fold change (FC) was determined as 0.81.

Turning to `COc1ccc(C[C@H]2COC[C@@H]2Cc2ccc(OCCc3ccc(Cl)cc3)c(OC)c2)cc1OC`, the fold change (FC) amounted to 0.79.

Regarding `COc1ccc(C[C@H]2COC[C@@H]2Cc2ccc(OCCc3cc(OC)c(OC)c(OC)c3)c(OC)c2)cc1OC`, the fold change (FC) came to 1.25.

Turning to `COc1ccc(C[C@H]2COC(=O)[C@@H]2Cc2ccc(OC(=O)C(C)C)c(OC)c2)cc1OC`, the fold change (FC) was determined as 0.82.

Take `COc1ccc(C(=O)Oc2ccc(C[C@H]3COC[C@@H]3Cc3ccc(OC)c(OC)c3)cc2OC)cc1`: the fold change (FC) came out at 0.25.

Turning to `COc1cc(C[C@H]2COC[C@@H]2Cc2ccc(OC)c(OC)c2)ccc1O`, the fold change (FC) stood at 0.49.

For `COc1ccc(C[C@H]2COC(=O)[C@@H]2Cc2ccc(OCCc3ccc(F)cc3)c(OC)c2)cc1OC`, the fold change (FC) came to 0.35.

`CCOc1ccc(C[C@H]2C(=O)OC[C@@H]2Cc2ccc(OC)c(OC)c2)cc1OC`: the fold change (FC) was 0.14.

For the compound `COc1cc(CCOc2ccc(C[C@H]3C(=O)OC[C@@H]3Cc3ccc(OC)c(OC)c3)cc2OC)cc(OC)c1`, the fold change (FC) was 0.73.

With `COCCOc1ccc(C[C@H]2C(=O)OC[C@@H]2Cc2ccc(OC)c(OC)c2)cc1OC`, the fold change (FC) turned out to be 0.17.

In the case of `COc1ccc(C[C@H]2COC(=O)[C@@H]2Cc2ccc(OC(=O)C3CC3)c(OC)c2)cc1OC`, the fold change (FC) was determined as 0.62.

Turning to `CCOc1ccc(CCOc2ccc(C[C@H]3C(=O)OC[C@@H]3Cc3ccc(OC)c(OC)c3)cc2OC)cc1OCC`, the fold change (FC) amounted to 0.34.

With `COc1ccc(C[C@H]2COC(=O)[C@@H]2Cc2ccc(OCCc3ccc(C(C)(C)C)cc3)c(OC)c2)cc1OC`, the fold change (FC) worked out at 0.09.

Consider `COc1ccc(C[C@H]2COC[C@@H]2Cc2ccc(OC(=O)C3CCCCC3)c(OC)c2)cc1OC`, for which the fold change (FC) was determined as 0.23.

Take `COc1ccc(C[C@H]2COC(=O)[C@@H]2Cc2ccc(OC(C)=O)c(OC)c2)cc1OC`: the fold change (FC) is 1.11.

Regarding `COc1ccc(C[C@H]2COC(=O)[C@@H]2Cc2ccc(OC(=O)c3cccnc3)c(OC)c2)cc1OC`, the fold change (FC) worked out at 0.87.

As to `COc1ccc(CCOc2ccc(C[C@H]3COC[C@@H]3Cc3ccc(OC)c(OC)c3)cc2OC)cc1`, the fold change (FC) is 0.9.

For the compound `COc1ccc(CC(=O)Oc2ccc(C[C@H]3C(=O)OC[C@@H]3Cc3ccc(OC)c(OC)c3)cc2OC)cc1OC`, the fold change (FC) turned out to be 0.69.

On to `COc1ccc(C[C@H]2COC(=O)[C@@H]2Cc2ccc(OC(=O)CC(C)(C)C)c(OC)c2)cc1OC`, for which the fold change (FC) was 0.32.

Take `COc1ccc(CCCOc2ccc(C[C@H]3C(=O)OC[C@@H]3Cc3ccc(OC)c(OC)c3)cc2OC)cc1OC`: the fold change (FC) was 0.71.

Take `COc1ccc(C[C@H]2COC[C@@H]2Cc2ccc(OC(=O)c3ccco3)c(OC)c2)cc1OC`: the fold change (FC) is 0.41.

With `COc1cccc(C(=O)Oc2ccc(C[C@H]3C(=O)OC[C@@H]3Cc3ccc(OC)c(OC)c3)cc2OC)c1`, the fold change (FC) came to 0.64.

These data come from ChEMBL document CHEMBL2390915, “Synthesis and biological evaluation of arctigenin ester and ether derivatives as activators of AMPK” (Bioorg Med Chem, 2013).
